Results published in ChEMBL document CHEMBL1137737, “Synthesis, antimicrobial and cytotoxic activities of 1,3,4-oxadiazoles, 1,3,4-thiadiazoles and 1,2,4-triazoles” (Eur J Med Chem, 2009).
In brackets after ≈: the same amount, converted by molar mass.

Columns and labels:
Assay type in all cases: functional
[1] = tested on: Staphylococcus aureus; assay: Antibacterial activity against Staphylococcus aureus NCIM 5021 at 100 ug/disk after 24 hrs by agar disc-diffusion method; details: NCIM 5021, 24 h, read-out: DIZ
In short: (§1)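 Sterile 6 mm filter-paper discs are soaked in compound solution in DMSO and placed on nutrient agar plates already inoculated with each organism. Plates are incubated at 37 °C. The diameter of the growth-inhibition zone is read after 24 h for bacteria and after 48 h for fungi.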

[2] = tested on: Bacillus subtilis; assay: Antibacterial activity against Bacillus subtilis NCIM 2063 at 100 ug/disk after 24 hrs by agar disc-diffusion method; details: NCIM 2063, 24 h, read-out: DIZ; in short: as §1
[3] = tested on: Klebsiella pneumoniae; assay: Antibacterial activity against Klebsiella pneumoniae NCIM 2957 at 100 ug/disk after 24 hrs by agar disc-diffusion method; details: NCIM 2957, 24 h, read-out: DIZ; in short: as §1
[4] = tested on: Proteus vulgaris; assay: Antibacterial activity against Proteus vulgaris NCIM 2027 at 100 ug/disk after 24 hrs by agar disc-diffusion method; details: NCIM 2027, 24 h, read-out: DIZ; in short: as §1
[5] = tested on: Fusarium solani; assay: Antifungal activity against Fusarium solani NCIM 1330 at 100 ug/disk after 48 hrs by agar disc-diffusion method; details: NCIM 1330, 48 h, read-out: DIZ; in short: as §1
[6] = tested on: Curvularia lunata; assay: Antifungal activity against Curvularia lunata NCIM 716 at 100 ug/disk after 48 hrs by agar disc-diffusion method; details: NCIM 716, 48 h, read-out: DIZ; in short: as §1
[7] = tested on: Aspergillus niger; assay: Antifungal activity against Aspergillus niger NCIM 596 at 100 ug/disk after 48 hrs by agar disc-diffusion method; details: NCIM 596, 48 h, read-out: DIZ; in short: as §1
[8] = tested on: Staphylococcus aureus; assay: Antibacterial activity against Staphylococcus aureus NCIM 5021 at 200 ug/disk after 24 hrs by agar disc-diffusion method; details: NCIM 5021, 24 h, read-out: DIZ; in short: as §1
[9] = tested on: Bacillus subtilis; assay: Antibacterial activity against Bacillus subtilis NCIM 2063 at 200 ug/disk after 24 hrs by agar disc-diffusion method; details: NCIM 2063, 24 h, read-out: DIZ; in short: as §1
[10] = tested on: Klebsiella pneumoniae; assay: Antibacterial activity against Klebsiella pneumoniae NCIM 2957 at 200 ug/disk after 24 hrs by agar disc-diffusion method; details: NCIM 2957, 24 h, read-out: DIZ; in short: as §1
[11] = tested on: Proteus vulgaris; assay: Antibacterial activity against Proteus vulgaris NCIM 2027 at 200 ug/disk after 24 hrs by agar disc-diffusion method; details: NCIM 2027, 24 h, read-out: DIZ; in short: as §1
[12] = tested on: Fusarium solani; assay: Antifungal activity against Fusarium solani NCIM 1330 at 200 ug/disk after 48 hrs by agar disc-diffusion method; details: NCIM 1330, 48 h, read-out: DIZ; in short: as §1
[13] = tested on: Curvularia lunata; assay: Antifungal activity against Curvularia lunata NCIM 716 at 200 ug/disk after 48 hrs by agar disc-diffusion method; details: NCIM 716, 48 h, read-out: DIZ; in short: as §1
[14] = tested on: Aspergillus niger; assay: Antifungal activity against Aspergillus niger NCIM 596 at 200 ug/disk after 48 hrs by agar disc-diffusion method; details: NCIM 596, 48 h, read-out: DIZ; in short: as §1
[15] = tested on: Staphylococcus aureus; assay: Antibacterial activity against Staphylococcus aureus NCIM 5021 after 24 hrs by microdilution susceptibility method; details: NCIM 5021, 24 h
In short: (§2)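 This is a microdilution susceptibility test. Organism suspensions are inoculated into wells holding the dilution series, then incubated at 36 °C for 24 h (bacteria) or 48 h (fungi). MIC is the lowest concentration giving no turbidity, i.e. complete inhibition of visible growth.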

[16] = tested on: Bacillus subtilis; assay: Antibacterial activity against Bacillus subtilis NCIM 2063 after 24 hrs by microdilution susceptibility method; details: NCIM 2063, 24 h; in short: as §2
[17] = tested on: Klebsiella pneumoniae; assay: Antibacterial activity against Klebsiella pneumoniae NCIM 2957 after 24 hrs by microdilution susceptibility method; details: NCIM 2957, 24 h; in short: as §2
[18] = tested on: Proteus vulgaris; assay: Antibacterial activity against Proteus vulgaris NCIM 2027 after 24 hrs by microdilution susceptibility method; details: NCIM 2027, 24 h; in short: as §2
[19] = tested on: Fusarium solani; assay: Antifungal activity against Fusarium solani NCIM 1330 after 48 hrs by microdilution susceptibility method; details: NCIM 1330, 48 h; in short: as §2
[20] = tested on: Curvularia lunata; assay: Antifungal activity against Curvularia lunata NCIM 716 after 48 hrs by microdilution susceptibility method; details: NCIM 716, 48 h; in short: as §2
[21] = tested on: Aspergillus niger; assay: Antifungal activity against Aspergillus niger NCIM 596 after 48 hrs by microdilution susceptibility method; details: NCIM 596, 48 h; in short: as §2

Structure (SMILES)	zone of inhibition at 100 µg/disc [1]	zone of inhibition at 100 µg/disc [2]	zone of inhibition at 100 µg/disc [3]	zone of inhibition at 100 µg/disc [4]	zone of inhibition at 100 µg/disc [5]	zone of inhibition at 100 µg/disc [6]	zone of inhibition at 100 µg/disc [7]	zone of inhibition at 200 µg/disc [8]	zone of inhibition at 200 µg/disc [9]	zone of inhibition at 200 µg/disc [10]	zone of inhibition at 200 µg/disc [11]	zone of inhibition at 200 µg/disc [12]	zone of inhibition at 200 µg/disc [13]	zone of inhibition at 200 µg/disc [14]	MIC [15]	MIC [16]	MIC [18]	MIC [19]	MIC [20]	MIC [21]	other results
Nn1c(CS(=O)(=O)c2ccc(Cl)cc2)nnc1-c1ccccc1Cl	19 mm	16 mm	18 mm	19 mm	24 mm	23 mm	20 mm	23 mm	18 mm	20 mm	20 mm	27 mm	25 mm	24 mm	400 µg/mL (≈ 1040 µM)	400 µg/mL (≈ 1040 µM)	400 µg/mL (≈ 1040 µM)	200 µg/mL (≈ 522 µM)	200 µg/mL (≈ 522 µM)	400 µg/mL (≈ 1040 µM)	MIC [17]: 400 µg/mL (≈ 1040 µM)
O=S(=O)(Cc1nnc(-c2ccccc2Cl)s1)c1ccc(Cl)cc1	21 mm	19 mm	16 mm	19 mm	20 mm	19 mm	17 mm	23 mm	23 mm	19 mm	21 mm	24 mm	22 mm	21 mm	200 µg/mL (≈ 519 µM)	200 µg/mL (≈ 519 µM)	400 µg/mL (≈ 1040 µM)	200 µg/mL (≈ 519 µM)	200 µg/mL (≈ 519 µM)	200 µg/mL (≈ 519 µM)	MIC [17]: 400 µg/mL (≈ 1040 µM)
Nn1c(CS(=O)(=O)Cc2ccccc2)nnc1-c1ccccc1Cl	29 mm	30 mm	24 mm	26 mm	21 mm	18 mm	17 mm	32 mm	34 mm	28 mm	29 mm	23 mm	20 mm	21 mm	100 µg/mL (≈ 276 µM)	200 µg/mL (≈ 551 µM)	200 µg/mL (≈ 551 µM)	100 µg/mL (≈ 276 µM)	100 µg/mL (≈ 276 µM)	100 µg/mL (≈ 276 µM)	MIC [17]: 200 µg/mL (≈ 551 µM)
Nn1c(CS(=O)(=O)c2ccc(Cl)cc2)nnc1-c1ccccc1	19 mm	17 mm	17 mm	18 mm	21 mm	22 mm	19 mm	23 mm	20 mm	19 mm	21 mm	24 mm	25 mm	22 mm	400 µg/mL (≈ 1150 µM)	400 µg/mL (≈ 1150 µM)	400 µg/mL (≈ 1150 µM)	200 µg/mL (≈ 573 µM)	200 µg/mL (≈ 573 µM)	200 µg/mL (≈ 573 µM)	–
O=C(N[C@H](CO)[C@H](O)c1ccc([N+](=O)[O-])cc1)C(Cl)Cl [CHLORAMPHENICOL]	35 mm	38 mm	37 mm	42 mm	–	–	–	41 mm	44 mm	42 mm	45 mm	–	–	–	6.25 µg/mL (≈ 19.3 µM)	6.25 µg/mL (≈ 19.3 µM)	12.5 µg/mL (≈ 38.7 µM)	–	–	–	MIC [17]: 6.25 µg/mL (≈ 19.3 µM)
O=S(=O)(Cc1nnc(-c2ccccc2)s1)c1ccc(Cl)cc1	20 mm	18 mm	15 mm	16 mm	18 mm	19 mm	16 mm	23 mm	23 mm	17 mm	19 mm	21 mm	21 mm	19 mm	400 µg/mL (≈ 1140 µM)	400 µg/mL (≈ 1140 µM)	–	400 µg/mL (≈ 1140 µM)	400 µg/mL (≈ 1140 µM)	400 µg/mL (≈ 1140 µM)	–
CC(=O)N1CCN(c2ccc(OCC3COC(Cn4ccnc4)(c4ccc(Cl)cc4Cl)O3)cc2)CC1 (stereo not given) [KETOCONAZOLE]	–	–	–	–	38 mm	41 mm	36 mm	–	–	–	–	42 mm	44 mm	39 mm	–	–	–	12.5 µg/mL (≈ 23.5 µM)	6.25 µg/mL (≈ 11.8 µM)	6.25 µg/mL (≈ 11.8 µM)	–
O=S(=O)(Cc1nnc(-c2ccccc2Cl)s1)c1ccccc1	20 mm	15 mm	17 mm	16 mm	19 mm	18 mm	15 mm	23 mm	18 mm	21 mm	19 mm	22 mm	21 mm	18 mm	400 µg/mL (≈ 1140 µM)	400 µg/mL (≈ 1140 µM)	–	400 µg/mL (≈ 1140 µM)	400 µg/mL (≈ 1140 µM)	400 µg/mL (≈ 1140 µM)	–
Nn1c(CS(=O)(=O)c2ccccc2)nnc1-c1ccccc1Cl	17 mm	19 mm	17 mm	16 mm	23 mm	22 mm	18 mm	20 mm	22 mm	20 mm	18 mm	25 mm	25 mm	21 mm	400 µg/mL (≈ 1150 µM)	200 µg/mL (≈ 573 µM)	–	400 µg/mL (≈ 1150 µM)	200 µg/mL (≈ 573 µM)	–	–
